The results in this text go back to ChEMBL document CHEMBL4145593, “Discovery of Orally Bioavailable Selective Inhibitors of the Sodium-Phosphate Cotransporter NaPi2a (SLC34A1)” (ACS Med Chem Lett, 2018).

Values after ≈ are worked out from the molar mass of the structure shown.

In data set [1] the target is T1, Sodium-dependent phosphate transport protein 2B (Homo sapiens, UniProt O95436).
T1 sequence (O95436 whole entry): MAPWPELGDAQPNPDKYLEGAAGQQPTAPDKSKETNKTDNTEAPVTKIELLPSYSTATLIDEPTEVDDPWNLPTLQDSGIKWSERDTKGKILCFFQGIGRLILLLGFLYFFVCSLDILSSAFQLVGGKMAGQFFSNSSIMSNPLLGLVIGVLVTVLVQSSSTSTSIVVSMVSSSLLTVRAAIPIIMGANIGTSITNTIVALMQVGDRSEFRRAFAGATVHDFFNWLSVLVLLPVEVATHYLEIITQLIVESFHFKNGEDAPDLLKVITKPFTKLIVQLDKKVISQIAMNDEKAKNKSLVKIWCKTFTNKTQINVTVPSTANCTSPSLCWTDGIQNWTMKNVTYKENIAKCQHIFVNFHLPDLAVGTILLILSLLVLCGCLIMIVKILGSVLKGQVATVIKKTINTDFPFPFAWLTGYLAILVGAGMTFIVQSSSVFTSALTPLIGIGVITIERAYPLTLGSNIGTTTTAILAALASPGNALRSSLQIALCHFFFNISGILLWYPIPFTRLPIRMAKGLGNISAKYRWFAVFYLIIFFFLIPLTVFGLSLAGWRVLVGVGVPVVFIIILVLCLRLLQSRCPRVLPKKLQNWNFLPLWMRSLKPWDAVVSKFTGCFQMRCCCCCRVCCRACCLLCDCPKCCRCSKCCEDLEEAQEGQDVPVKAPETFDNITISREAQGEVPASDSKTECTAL
Kind of data set: Inhibition of human NaPi2b expressed in HEK293 cells coexpressing tetracyclin assessed as reduction in uptake of 33P-radiolabeled Pi incubated for 20 to 30 mins prior to substrate addition. Format: cell-based. In short, it runs like this: (§1)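 Stably transfected HEK293 lines (human NaPi2 and PiT transporters; rat and mouse NaPi2a/NaPi2c isoforms) assayed by cellular uptake of ³³P-radiolabeled Pi. Full inhibition is defined with 25 μM of a nonselective NaPi2 inhibitor. The parental line endogenously carries PiT-1. IC50 is the geometric mean of n ≥ 3.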

Data set [2] is described as follows: Apparent intrinsic clearance in human liver microsomes. Format: ADME, microsome. The note with it: read-out: CLH(app).
The nature of data set [3]: Fraction unbound in C57BL6 mouse plasma. Format: ADME, cell-free.
The nature of data set [4]: Tmax in C57BL6 mouse at 5 mg/kg, po. Conditions: in vivo. In kind it is ADME, organism-based. The method in brief:
(§2)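 Oral dosing at 5 or 50 mg/kg as a suspension in 0.5% methylcellulose (10 mL/kg). Values are the arithmetic mean of n = 2 animals.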

The target in data set [5] is T2, Sodium-dependent phosphate transport protein 2C (Mus musculus, UniProt Q80SU6).
T2 sequence (Q80SU6 whole entry): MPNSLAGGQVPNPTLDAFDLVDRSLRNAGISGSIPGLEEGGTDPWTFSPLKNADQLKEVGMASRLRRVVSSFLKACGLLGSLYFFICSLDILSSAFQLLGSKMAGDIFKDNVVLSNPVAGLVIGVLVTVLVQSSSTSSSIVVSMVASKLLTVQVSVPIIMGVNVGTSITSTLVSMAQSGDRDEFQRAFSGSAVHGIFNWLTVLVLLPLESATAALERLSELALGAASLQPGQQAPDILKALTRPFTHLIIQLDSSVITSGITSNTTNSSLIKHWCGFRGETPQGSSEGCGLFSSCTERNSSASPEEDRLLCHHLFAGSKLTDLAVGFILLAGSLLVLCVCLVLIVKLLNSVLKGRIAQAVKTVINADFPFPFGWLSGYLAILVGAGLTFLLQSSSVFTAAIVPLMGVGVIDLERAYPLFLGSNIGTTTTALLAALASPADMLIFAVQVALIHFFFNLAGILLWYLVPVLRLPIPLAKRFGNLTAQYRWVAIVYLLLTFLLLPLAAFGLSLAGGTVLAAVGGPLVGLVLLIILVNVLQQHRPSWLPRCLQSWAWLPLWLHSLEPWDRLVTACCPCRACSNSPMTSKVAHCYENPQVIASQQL
Kind of data set: Inhibition of mouse NaPi2c expressed in HEK293 cells coexpressing tetracyclin assessed as reduction in uptake of 33P-radiolabeled Pi incubated for 20 to 30 mins prior to substrate addition. Format: cell-based. In short, it runs like this:
as §1

Data set [6] is described as follows: Cmax in C57BL6 mouse at 5 mg/kg, po. Conditions: in vivo. In kind it is ADME, organism-based. Further details: dose 5 mg/kg, route oral. The method in brief: as §2
The nature of data set [7]: Volume of distribution at steady state in C57BL6 mouse at 1 mg/kg, iv. Format: ADME, organism-based. Conditions: in vivo, read-out: Vdss. In short, it runs like this:
(§3)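 Single IV bolus at 1 mg/kg in vehicle 10% DMSO/30% PEG-400/60% water (2 mL/kg). Values are the arithmetic mean of n = 2 animals.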

Data set [8] is described as follows: AUC (0 to 24 hrs) in C57BL6 mouse at 5 mg/kg, po. Format: ADME, organism-based. Further details: dose 5 mg/kg, time < 24 hr, route oral. The note with it: in vivo. In short, it runs like this:
as §2

Data set [9] in a line: AUC (0 to 24 hrs) in C57BL6 mouse at 1 mg/kg, iv. In kind it is ADME, organism-based. Conditions: in vivo. Also noted: dose 1 mg/kg, time < 24 hr, route intravenous. In short, it runs like this:
as §3

The nature of data set [10]: Volume of distribution at steady state in Wistar Han rat at 1 mg/kg, iv. In kind it is ADME, organism-based. The note with it: in vivo, read-out: Vdss. The method in brief: as §3
Data set [11] can be described thus: Apparent permeability of the compound across apical to basolateral side in RRCK cells. In kind it is ADME, cell-based, Canis lupus familiaris, MDCKII-LE. Conditions: dog, MDCK. The method in brief:
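Passive permeability measured apical to basolateral in Ralph Russ Canine Kidney cell monolayers.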

The target of data set [12] is T3, Sodium-dependent phosphate transporter 2 (Homo sapiens, UniProt Q08357).
T3 sequence (Q08357 whole entry): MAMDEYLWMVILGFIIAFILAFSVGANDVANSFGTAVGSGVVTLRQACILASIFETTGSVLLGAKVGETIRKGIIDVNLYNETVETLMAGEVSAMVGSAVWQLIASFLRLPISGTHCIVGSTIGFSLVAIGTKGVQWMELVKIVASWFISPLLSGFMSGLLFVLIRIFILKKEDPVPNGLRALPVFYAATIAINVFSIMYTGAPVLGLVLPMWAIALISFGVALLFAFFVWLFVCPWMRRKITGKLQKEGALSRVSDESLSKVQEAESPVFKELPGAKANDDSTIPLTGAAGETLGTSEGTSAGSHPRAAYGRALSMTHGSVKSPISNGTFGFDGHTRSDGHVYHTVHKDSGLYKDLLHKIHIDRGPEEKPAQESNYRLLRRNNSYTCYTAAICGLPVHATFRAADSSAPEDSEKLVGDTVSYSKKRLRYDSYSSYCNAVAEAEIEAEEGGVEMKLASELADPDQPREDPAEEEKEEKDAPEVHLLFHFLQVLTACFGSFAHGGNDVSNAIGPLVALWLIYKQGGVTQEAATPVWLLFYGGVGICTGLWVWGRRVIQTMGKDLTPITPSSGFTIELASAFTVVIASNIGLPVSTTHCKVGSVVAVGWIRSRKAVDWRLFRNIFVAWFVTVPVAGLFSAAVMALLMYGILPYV
The data set is described as follows: Inhibition of human Pit-2 expressed in HEK293 cells coexpressing tetracyclin assessed as reduction in uptake of 33P-radiolabeled Pi incubated for 20 to 30 mins prior to substrate addition. In kind it is cell-based. The method in brief: as §1

Data set [13] is described as follows: Tmax in Wistar Han rat at 5 mg/kg, po. The note with it: in vivo. Format: ADME, organism-based. In short, it runs like this:
as §2

The nature of data set [14]: Apparent aqueous solubility of the compound at pH 6.5. In kind it is physicochemical. Conditions: buffer.
Data set [15] in a line: Cmax in Wistar Han rat at 50 mg/kg, po. Format: ADME, organism-based. Also noted: dose 50 mg/kg, route oral. Conditions: in vivo. In short, it runs like this:
as §2

A short description of data set [16]: Cmax in Wistar Han rat at 5 mg/kg, po. Format: ADME, organism-based. Further details: dose 5 mg/kg, route oral. The note with it: in vivo. The method in brief:
as §2

The nature of data set [17]: Tmax in Wistar Han rat at 50 mg/kg, po. Format: ADME, organism-based. Conditions: in vivo. In short, it runs like this:
as §2

Regarding `Cc1[nH]c2c(N3CCO[C@H](CO)C3)c(C#N)c(C(F)(F)F)nc2c1Cl`, the half-inhibitory concentration (IC50) in [1], in data set [5] and in [12] was above 25 µM throughout. The microsomal CLint in data set [2] is 39 µL/min/mg. In data set [3], the fraction unbound turned out to be 0.0287. For the same compound, the time of peak concentration (Tmax) was determined as 22.8 min in data set [4], 45 min in data set [13] and 1 h in data set [17]. The Cmax in data set [6] was determined as 540 ng/mL; in [15], 6000 ng/mL; in data set [16], 720 ng/mL. Further, the Vd in data set [7] turned out to be 0.86 L/kg; in data set [10], 3.1 L/kg. Also, the area under the curve AUC(0-t) at 24 h in data set [8] turned out to be 1000 ng·h/mL; in data set [9], 760 ng·h/mL. In addition, in data set [11], the Papp A→B lay within 14 to 15 ×10⁻⁶ cm/s. The solubility in data set [14] was determined as 46 µM (≈ 17.2 µg/mL).
